The values below come from ChEMBL document CHEMBL1268843, “Synthesis, NMR characterization and divergent biological actions of 2'-hydroxy-ceramide/dihydroceramide stereoisomers in MCF7 cells” (Bioorg Med Chem, 2010).

For series [1], the system named is MCF7. In words: Metabolic stability in human MCF7 cells assessed as C24-ceramide levels at 20 uM after 24 hrs by LC-MS/MS analysis relative to control. The class given is ADME, cell-based. The following applies: mcf7, 24 h. In short, it runs like this: (§1)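 MCF7 cells grown in parallel with proliferation sets, treated with compound in ethanol (<0.1%) for 24 h (or time course at 10 μM); Bligh & Dyer lipid extracts analysed by LC-MS/MS on triple quadrupole in positive-ion MRM; quantified against spiked-matrix calibration curves with internal standard, linear regression; levels normalized to phospholipid (pmol/nmol Pi), compared with control cells.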

In series [2] the test system is MCF7. Briefly: Metabolic stability in human MCF7 cells assessed as C18-ceramide levels at 20 uM after 24 hrs by LC-MS/MS analysis relative to control. Type of series: ADME, cell-based. The following applies: mcf7, 24 h. A digest of the protocol: as §1
The test system of series [3] is MCF7. Briefly: Metabolic stability in human MCF7 cells assessed as endogenous 2-OH-ceramide levels at 2.5 to 20 uM after 24 hrs by LC-MS/MS analysis. The class given is ADME, cell-based. The following applies: mcf7, 24 h. A digest of the protocol:
as §1

The test system of series [4] is MCF7. Briefly: Metabolic stability in human MCF7 cells assessed as cellular ceramide levels at up to 25 uM after 24 hrs by LC-MS/MS analysis. The class given is ADME, cell-based. The following applies: mcf7, 24 h. A digest of the protocol:
as §1

In series [5] the test system is MCF7. In words: Metabolic stability in human MCF7 cells assessed as cellular sphingosine levels at up to 25 uM after 24 hrs by LC-MS/MS analysis. Type of series: ADME, cell-based. The following applies: mcf7, 24 h. In short, it runs like this:
as §1

For series [6], the system named is MCF7. Briefly: Metabolic stability in human MCF7 cells assessed as cellular ceramide levels at 10 uM after up to 30 hrs by LC-MS/MS analysis. The class given is ADME, cell-based. The following applies: mcf7, 30 h. A digest of the protocol:
as §1

Series [7] has as its system MCF7. Briefly: Metabolic stability in human MCF7 cells assessed as C24:1-ceramide levels at 20 uM after 24 hrs by LC-MS/MS analysis relative to control. Type of series: ADME, cell-based. The settings on record: mcf7, 24 h. In short, it runs like this:
as §1

For series [8], the system named is MCF7. In words: Metabolic stability in human MCF7 cells assessed as C16-ceramide levels at 20 uM after 24 hrs by LC-MS/MS analysis relative to control. The settings on record: mcf7, 24 h. The class given is ADME, cell-based. In short, it runs like this: as §1
The subject of series [9] is MCF7. In words: Metabolic stability in human MCF7 cells assessed as C14-ceramide levels at 20 uM after 24 hrs by LC-MS/MS analysis relative to control. Type of series: ADME, cell-based. The following applies: mcf7, 24 h. In short, it runs like this:
as §1

Series [10] relates to MCF7. In words: Metabolic stability in human MCF7 cells assessed as cellular C16-dihydroceramide levels after 24 hrs by LC-MS/MS analysis. The following applies: mcf7, 24 h. Type of series: ADME, cell-based. In short, it runs like this:
as §1

Series [11] concerns MCF7. In words: Metabolic stability in human MCF7 cells assessed as cellular dihydroceramide levels at up to 10 uM after 24 hrs by LC-MS/MS analysis. The settings on record: mcf7, 24 h. The class given is ADME, cell-based. A digest of the protocol: as §1
The test system of series [12] is MCF7. Briefly: Metabolic stability in human MCF7 cells assessed as cellular dihydroceramide levels at up to 5 uM after 24 hrs by LC-MS/MS analysis. The class given is ADME, cell-based. The following applies: mcf7, 24 h. A digest of the protocol:
as §1

Series [13] concerns MCF7. Briefly: Antiproliferative activity against human MCF7 cells after 24 hrs by trypan blue exclusion assay. Type of series: functional, cell-based. The settings on record: MCF7, 24 h.
The test system of series [14] is MCF7. In words: Metabolic stability in human MCF7 cells assessed as cellular dihydrsphingosine levels at 40 uM after 24 hrs by LC-MS/MS analysis relative to control. The class given is ADME, cell-based. The following applies: mcf7, 24 h. In short, it runs like this:
as §1

Series [15] has as its system MCF7. Briefly: Antiproliferative activity against human MCF7 cells assessed as inhibition of cell growth at 10 uM after 24 hrs by trypan blue exclusion assay. The class given is functional, cell-based.
For series [16], the system named is MCF7. Briefly: Metabolic stability in human MCF7 cells assessed as cellular dihydroceramide levels at 40 uM after 24 hrs by LC-MS/MS analysis. The class given is ADME, cell-based. The settings on record: mcf7, 24 h. A digest of the protocol:
as §1

The test system of series [17] is MCF7. In words: Metabolic stability in human MCF7 cells assessed as endogenous sphingosine levels at 10 uM after 24 hrs by LC-MS/MS analysis. The following applies: mcf7, 24 h. Type of series: ADME, cell-based. In short, it runs like this: as §1
The subject of series [18] is MCF7. In words: Metabolic stability in human MCF7 cells assessed as C16-ceramide levels at 10 uM after 24 hrs by LC-MS/MS analysis relative to control. Type of series: ADME, cell-based. The following applies: mcf7, 24 h. In short, it runs like this:
as §1

Series [19] deals with MCF7. Briefly: Metabolic stability in human MCF7 cells assessed as ceramide species levels at up to 5 uM after 24 hrs by LC-MS/MS analysis. Type of series: ADME, cell-based. The following applies: mcf7, 24 h. A digest of the protocol: as §1
Series [20] relates to MCF7. Briefly: Metabolic stability in human MCF7 cells assessed as C18-ceramide levels at 10 uM after 24 hrs by LC-MS/MS analysis relative to control. The class given is ADME, cell-based. The following applies: mcf7, 24 h. In short, it runs like this:
as §1

Series [21] deals with MCF7. In words: Metabolic stability in human MCF7 cells assessed as C14-ceramide levels at 10 uM after 24 hrs by LC-MS/MS analysis relative to control. The class given is ADME, cell-based. The settings on record: mcf7, 24 h. In short, it runs like this: as §1

Take `CCCCCCCCCCCCC/C=C/[C@@H](O)[C@H](CO)NC(=O)[C@@H](O)CCCC`: the “fold change (FC)” value in [1] amounted to 2; in [2], 30; in series [7], 4; in series [8], 7; in [9], 20. The Stability result in series [3], in [4], in series [5] and in series [6] was “Stable” throughout.

A word on the IC50: it is the concentration needed to halve the response being measured. With `CCCCCCCCCCCCCCC[C@@H](O)[C@H](CO)NC(=O)[C@H](O)CCCC`, the Stability entry in series [10], in [11], in series [12] and in [14] was “Stable” throughout. In series [13], the IC50 is 8 µM.

Consider `CCCCCCCCCCCCCCC[C@@H](O)[C@H](CO)NC(=O)CCCCC`, for which the “fold change (FC)” value in series [10] was 13; in [16], 7; in series [14], 5. In addition, the Stability entry in series [15] and in series [11] was “Stable” each time. The compound also registered an IC50 in series [13] of 38 µM.

For `CCCCCCCCCCCCC/C=C/[C@@H](O)[C@H](CO)NC(=O)CCCCC`, the “fold change (FC)” value is given as 0.2 in [1]; 80 in series [2]; 5 in series [7]; 20 in series [8]; 40 in series [9]. The compound also showed an IC50 in [13] of 12 µM.

`CCCCCCCCCCCCC/C=C/[C@@H](O)[C@H](CO)NC(=O)[C@H](O)CCCC`: the Stability result in series [3], in series [4], in series [17], in [5], in series [6] and in [19] was “Stable” each time. In addition, the “fold change (FC)” value in series [18] amounted to 1.7; in series [20] it was 5; in series [21], 3.

Consider `CCCCCCCCCCCCCCC[C@@H](O)[C@H](CO)NC(=O)[C@@H](O)CCCC`, for which the entries for the “fold change (FC)” value in [10], in series [16] and in [14] were 25, 19 and 16, respectively. The Stability entry in series [11] is “Stable”; in series [14] it was “Unstable”. Moreover, in series [13], the IC50 came out at 12 µM.
